Measured values: ChEMBL document CHEMBL4038263, “Flavonoids from Erythrina schliebenii” (J Nat Prod, 2017)
In brackets after ≈: the same amount, converted by molar mass.

Legend:
[1] = tested on: Mycobacterium tuberculosis; experiment: Antimycobacterial activity against Mycobacterium tuberculosis H37Rv; type: functional
Method in brief: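 Read-out is the minimum inhibitory concentration (MIC). Crude extracts are expressed in μg mL−1 and isolated constituents in μM. Isonicotinylhydrazine and rifampicin served as reference controls.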

[2] = tested on: MDA-MB-231; experiment: Cytotoxicity against human MDA-MB-231 cells; type: functional, cell-based

With COc1ccc(-c2coc3cc(O)cc(O)c3c2=O)cc1OC the MIC [1] was 102 µM (≈ 32 µg/mL) and the EC50 [2] was 31.8 µM.

With COc1ccc(/C=C/C(=O)c2c(O)cc(OC)c(OC)c2OC)cc1 the MIC [1] was 92.9 µM (≈ 32 µg/mL) and the EC50 [2] was 291 µM.

For COc1ccc(-c2coc3cc(O)cc(O)c3c2=O)cc1CC=C(C)C, the MIC [1] was 36.9 µM (≈ 13 µg/mL) and the EC50 [2] was 27.9 µM.

For COc1cc(-c2coc3cc(O)cc(O)c3c2=O)cc(OC)c1OC, the MIC [1] was 93 µM (≈ 32 µg/mL) and the EC50 [2] was 29 µM.

Compound COc1ccc([C@@H]2CC(=O)c3c(cc(OC)c(OC)c3OC)O2)cc1 has an MIC [1] of 92.9 µM (≈ 32 µg/mL) and an EC50 [2] of 291 µM.

COc1cc(OC)c([C@@H]2COc3cc4c(c(O)c3C2=O)C=CC(C)(C)O4)cc1OC showed an MIC [1] of 67.6 µM (≈ 27.9 µg/mL) and an EC50 [2] of 58 µM.

Compound COc1c(O)cc(-c2coc3cc(O)cc(O)c3c2=O)cc1CC=C(C)C has an MIC [1] of 86.9 µM (≈ 32 µg/mL) and an EC50 [2] of 77 µM.

In the case of COc1cc(-c2coc3cc(O)cc(O)c3c2=O)cc(CC=C(C)C)c1OC, the MIC [1] is reported as 77.2 µM (≈ 29.5 µg/mL) and the EC50 [2] is reported as 49.4 µM.

C=C(C)/C=C/c1cc(-c2coc3cc(O)cc(O)c3c2=O)cc(O)c1OC was tested, and the MIC [1] was 87.4 µM (≈ 32 µg/mL) and the EC50 [2] was 13 µM.

Compound COc1cc(OC)c(C2COc3cc(O)cc(O)c3C2=O)cc1OC (stereo not given) has an MIC [1] of 92.5 µM (≈ 32 µg/mL) and an EC50 [2] of 275 µM.

COc1cc2c(cc1CC=C(C)C)[C@@H]1Oc3cc(O)ccc3[C@@H]1CO2 showed an MIC [1] of 90.8 µM (≈ 30.7 µg/mL).

Compound CC1(C)C=Cc2c(cc3occ(-c4ccc(O)cc4O)c(=O)c3c2O)O1 has an MIC [1] of 90.9 µM (≈ 32 µg/mL) and an EC50 [2] of 16.9 µM.

Compound COc1c(CC=C(C)C)cc([C@@H]2CC(=O)c3c(O)cc(O)cc3O2)cc1CC=C(C)C has an MIC [1] of 49.5 µM (≈ 20.9 µg/mL) and an EC50 [2] of 21.6 µM.

In the case of COc1ccc(-c2cc(=O)c3c(OC)c(OC)c(OC)cc3o2)cc1, the MIC [1] is reported as 93.5 µM (≈ 32 µg/mL) and the EC50 [2] is reported as 292 µM.

CC(C)=CCc1cc([C@@H]2CC(=O)c3c(O)cc(O)cc3O2)cc(CC=C(C)C)c1O [ABYSSINONE V] showed an MIC [1] of 78.3 µM (≈ 32 µg/mL).

COc1ccc([C@@H]2CC(=O)c3c(cc(OC)c(O)c3OC)O2)cc1 [HAMILTONE A] was tested, and the MIC [1] was 96.9 µM (≈ 32 µg/mL) and the EC50 [2] was 201 µM.

NNC(=O)c1ccncc1 [ISONIAZID] gave an MIC [1] of 0.3 µM (≈ 0.0411 µg/mL).

C=C(C)[C@@H]1CC[C@]2(C)CC[C@]3(C)[C@H](CC[C@@H]4[C@@]5(C)CC[C@H](O)C(C)(C)[C@@H]5CC[C@]43C)[C@@H]12 [LUPEOL] gave an EC50 [2] of 209 µM.

CO[C@H]1/C=C/O[C@@]2(C)Oc3c(C)c(O)c4c(O)c(c(/C=N/N5CCN(C)CC5)c(O)c4c3C2=O)NC(=O)/C(C)=C\C=C\[C@H](C)[C@H](O)[C@@H](C)[C@@H](O)[C@@H](C)[C@H](OC(C)=O)[C@@H]1C [RIFAMPIN] was tested, and the MIC [1] was 0.09 µM (≈ 0.0741 µg/mL).

For COc1ccc(-c2cc(=O)c3c(OC)c(OC)c(OC)cc3o2)cc1OC [SINENSETIN], the MIC [1] was 85.9 µM (≈ 32 µg/mL) and the EC50 [2] was 269 µM.
